Measured values as given in ChEMBL document CHEMBL1131619, “32-Ascomycinyloxyacetic acid derived immunosuppressants. Independence of immunophilin binding and immunosuppressive potency” (J Med Chem, 1998).

How the values were obtained:
Homo sapiens = species on record: Homo sapiens; assay: Inhibition of human mixed lymphocyte response (MLR); assay type: functional
Method in brief: (§1)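 IC50 values are reported as mean ± SD for the stated number of determinations, using human cells or protein.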

Rattus norvegicus = assay: Inhibition of rat popliteal lymph node (PLN) hyperplasia when given ip; assay type: functional
Method in brief: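 Popliteal lymph node hyperplasia is induced in Lewis rats by Brown Norway rat cells, and its inhibition is measured.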

[1] = target: Peptidyl-prolyl cis-trans isomerase FKBP1A (Homo sapiens, UniProt P62942); assay: Inhibitory binding activity against human Immunophilin-FK-506 binding protein 12; method in brief: as §1
Peptidyl-prolyl cis-trans isomerase FKBP1A, sequence (P62942 whole entry): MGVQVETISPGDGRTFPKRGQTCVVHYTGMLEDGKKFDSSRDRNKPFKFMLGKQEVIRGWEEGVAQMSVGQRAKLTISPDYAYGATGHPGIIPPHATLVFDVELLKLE

SMILES	IC50 (Homo sapiens)	ED50 (Rattus norvegicus)	IC50 [1]
CC[C@@H]1/C=C(\C)C[C@H](C)C[C@H](OC)[C@H]2O[C@@](O)(C(=O)C(=O)N3CCCC[C@H]3C(=O)O[C@H](/C(C)=C/C3CC[C@@H](OCC(=O)O)[C@H](OC)C3)[C@H](C)[C@@H](O)CC1=O)[C@H](C)C[C@@H]2OC (some centres undefined)	140 nM	> 3 mg/kg/day	4 nM
CC[C@@H]1/C=C(\C)C[C@H](C)C[C@H](OC)[C@H]2O[C@@](O)(C(=O)C(=O)N3CCCC[C@H]3C(=O)O[C@H](/C(C)=C/C3CC[C@@H](OCC(=O)N(C)Cc4ccccc4)[C@H](OC)C3)[C@H](C)[C@@H](O)CC1=O)[C@H](C)C[C@@H]2OC (some centres undefined)	0.09 nM	> 3 mg/kg/day	5.6 nM
CC[C@@H]1/C=C(\C)C[C@H](C)C[C@H](OC)[C@H]2O[C@@](O)(C(=O)C(=O)N3CCCC[C@H]3C(=O)O[C@H](/C(C)=C/C3CC[C@@H](OCC(=O)Nc4cccc(C(F)(F)F)c4)[C@H](OC)C3)[C@H](C)[C@@H](O)CC1=O)[C@H](C)C[C@@H]2OC (some centres undefined)	0.14 nM		470 nM
CC[C@@H]1/C=C(\C)C[C@H](C)C[C@H](OC)[C@H]2O[C@@](O)(C(=O)C(=O)N3CCCC[C@H]3C(=O)O[C@H](/C(C)=C/C3CC[C@@H](OCC(=O)Nc4ccc(C(F)(F)F)cc4)[C@H](OC)C3)[C@H](C)[C@@H](O)CC1=O)[C@H](C)C[C@@H]2OC (some centres undefined)	0.23 nM		570 nM
CC[C@@H]1/C=C(\C)C[C@H](C)C[C@H](OC)[C@H]2O[C@@](O)(C(=O)C(=O)N3CCCC[C@H]3C(=O)O[C@H](/C(C)=C/C3CC[C@@H](OCC(=O)Nc4ccc(Cl)c(Cl)c4)[C@H](OC)C3)[C@H](C)[C@@H](O)CC1=O)[C@H](C)C[C@@H]2OC (some centres undefined)	0.55 nM		500 nM
CCOC(=O)CO[C@@H]1CCC(/C=C(\C)[C@H]2OC(=O)[C@@H]3CCCCN3C(=O)C(=O)[C@]3(O)O[C@H]([C@@H](OC)C[C@@H](C)C/C(C)=C/[C@@H](CC)C(=O)C[C@H](O)[C@H]2C)[C@@H](OC)C[C@H]3C)C[C@H]1OC (some centres undefined)	0.91 nM	> 3 mg/kg/day	9.4 nM
CC[C@@H]1/C=C(\C)C[C@H](C)C[C@H](OC)[C@H]2O[C@@](O)(C(=O)C(=O)N3CCCC[C@H]3C(=O)O[C@H](/C(C)=C/C3CC[C@@H](OCC(=O)Nc4ccc(OC)cc4)[C@H](OC)C3)[C@H](C)[C@@H](O)CC1=O)[C@H](C)C[C@@H]2OC (some centres undefined)	0.04 nM		50 nM
CC[C@@H]1/C=C(\C)C[C@H](C)C[C@H](OC)[C@H]2O[C@@](O)(C(=O)C(=O)N3CCCC[C@H]3C(=O)O[C@H](/C(C)=C/C3CC[C@@H](OCC(=O)Nc4ccc(Cl)cc4)[C@H](OC)C3)[C@H](C)[C@@H](O)CC1=O)[C@H](C)C[C@@H]2OC (some centres undefined)	0.07 nM		180 nM
CC[C@@H]1/C=C(\C)C[C@H](C)C[C@H](OC)[C@H]2O[C@@](O)(C(=O)C(=O)N3CCCC[C@H]3C(=O)O[C@H](/C(C)=C/C3CC[C@@H](OCC(=O)NCc4ccccc4)[C@H](OC)C3)[C@H](C)[C@@H](O)CC1=O)[C@H](C)C[C@@H]2OC (some centres undefined)	0.79 nM	1.2 mg/kg/day	48 nM
CC[C@@H]1/C=C(\C)C[C@H](C)C[C@H](OC)[C@H]2O[C@@](O)(C(=O)C(=O)N3CCCC[C@H]3C(=O)O[C@H](/C(C)=C/C3CC[C@@H](OCC(=O)Nc4ccccn4)[C@H](OC)C3)[C@H](C)[C@@H](O)CC1=O)[C@H](C)C[C@@H]2OC (some centres undefined)	0.05 nM		2.4 nM
CC[C@@H]1/C=C(\C)C[C@H](C)C[C@H](OC)[C@H]2O[C@@](O)(C(=O)C(=O)N3CCCC[C@H]3C(=O)O[C@H](/C(C)=C/[C@@H]3CC[C@@H](O)[C@H](OC)C3)[C@H](C)[C@@H](O)CC1=O)[C@H](C)C[C@@H]2OC [ASCOMYCIN]		0.3 mg/kg/day	2.1 nM
CC[C@@H]1/C=C(\C)C[C@H](C)C[C@H](OC)[C@H]2O[C@@](O)(C(=O)C(=O)N3CCCC[C@H]3C(=O)O[C@H](/C(C)=C/C3CC[C@@H](OCC(=O)N(C)c4ccccc4)[C@H](OC)C3)[C@H](C)[C@@H](O)CC1=O)[C@H](C)C[C@@H]2OC (some centres undefined)	0.26 nM	1.9 mg/kg/day	2.9 nM
CC[C@@H]1/C=C(\C)C[C@H](C)C[C@H](OC)[C@H]2O[C@@](O)(C(=O)C(=O)N3CCCC[C@H]3C(=O)O[C@H](/C(C)=C/C3CC[C@@H](OCC(=O)Nc4cccnc4)[C@H](OC)C3)[C@H](C)[C@@H](O)CC1=O)[C@H](C)C[C@@H]2OC (some centres undefined)	0.1 nM		3.3 nM
CC[C@@H]1/C=C(\C)C[C@H](C)C[C@H](OC)[C@H]2O[C@@](O)(C(=O)C(=O)N3CCCCC3C(=O)O[C@H](/C(C)=C/C3CC[C@@H](OCC(=O)OCc4ccccc4)[C@H](OC)C3)[C@H](C)[C@@H](O)CC1=O)[C@H](C)C[C@@H]2OC (some centres undefined)	7.62 nM	> 3 mg/kg/day	68 nM
CC[C@@H]1/C=C(\C)C[C@H](C)C[C@H](OC)[C@H]2O[C@@](O)(C(=O)C(=O)N3CCCC[C@H]3C(=O)O[C@H](/C(C)=C/C3CC[C@@H](OCC(=O)Nc4ccc(N5CCOCC5)cc4)[C@H](OC)C3)[C@H](C)[C@@H](O)CC1=O)[C@H](C)C[C@@H]2OC (some centres undefined)	0.58 nM		19 nM
CC[C@@H]1/C=C(\C)C[C@H](C)C[C@H](OC)[C@H]2O[C@@](O)(C(=O)C(=O)N3CCCC[C@H]3C(=O)O[C@H](/C(C)=C/C3CC[C@@H](OCC(=O)Nc4ccccc4)[C@H](OC)C3)[C@H](C)[C@@H](O)CC1=O)[C@H](C)C[C@@H]2OC (some centres undefined)	0.29 nM	1.4 mg/kg/day	170 nM
CC[C@@H]1/C=C(\C)C[C@H](C)C[C@H](OC)[C@H]2O[C@@](O)(C(=O)C(=O)N3CCCC[C@H]3C(=O)O[C@H](/C(C)=C/C3CC[C@@H](OCC(=O)Nc4ccncc4)[C@H](OC)C3)[C@H](C)[C@@H](O)CC1=O)[C@H](C)C[C@@H]2OC (some centres undefined)	0.16 nM		3.2 nM
CO[C@H]1C[C@@H]2CC[C@@H](C)[C@@](O)(O2)C(=O)C(=O)N2CCCC[C@H]2C(=O)O[C@H]([C@H](C)C[C@@H]2CC[C@@H](O)[C@H](OC)C2)CC(=O)[C@H](C)/C=C(\C)[C@@H](O)[C@@H](OC)C(=O)[C@H](C)C[C@H](C)/C=C/C=C/C=C/1C [SIROLIMUS]	1.27 nM	2.1 mg/kg/day	
C=CC[C@@H]1/C=C(\C)C[C@H](C)C[C@H](OC)[C@H]2O[C@@](O)(C(=O)C(=O)N3CCCC[C@H]3C(=O)O[C@H](/C(C)=C/[C@@H]3CC[C@@H](O)[C@H](OC)C3)[C@H](C)[C@@H](O)CC1=O)[C@H](C)C[C@@H]2OC [TACROLIMUS ANHYDROUS]	0.48 nM	0.1 mg/kg/day	
CC[C@@H]1/C=C(\C)C[C@H](C)C[C@H](OC)[C@H]2O[C@@](O)(C(=O)C(=O)N3CCCC[C@H]3C(=O)O[C@H](/C(C)=C/C3CC[C@@H](OCC(=O)N(C)CCc4ccccc4)[C@H](OC)C3)[C@H](C)[C@@H](O)CC1=O)[C@H](C)C[C@@H]2OC (some centres undefined)	0.64 nM	> 3 mg/kg/day	0.4 nM
CC[C@@H]1/C=C(\C)C[C@H](C)C[C@H](OC)[C@H]2O[C@@](O)(C(=O)C(=O)N3CCCC[C@H]3C(=O)O[C@H](/C(C)=C/C3CC[C@@H](OCC(=O)Nc4cccc(F)c4)[C@H](OC)C3)[C@H](C)[C@@H](O)CC1=O)[C@H](C)C[C@@H]2OC (some centres undefined)	0.16 nM		180 nM
CC[C@@H]1/C=C(\C)C[C@H](C)C[C@H](OC)[C@H]2O[C@@](O)(C(=O)C(=O)N3CCCC[C@H]3C(=O)O[C@H](/C(C)=C/C3CC[C@@H](OCC(=O)Nc4ccc(C)cc4)[C@H](OC)C3)[C@H](C)[C@@H](O)CC1=O)[C@H](C)C[C@@H]2OC (some centres undefined)	0.02 nM		71 nM
CC[C@@H]1/C=C(\C)C[C@H](C)C[C@H](OC)[C@H]2O[C@@](O)(C(=O)C(=O)N3CCCC[C@H]3C(=O)O[C@H](/C(C)=C/C3CC[C@@H](OCC(=O)Nc4ccc(O)cc4)[C@H](OC)C3)[C@H](C)[C@@H](O)CC1=O)[C@H](C)C[C@@H]2OC (some centres undefined)	0.14 nM		16 nM
CC[C@@H]1/C=C(\C)C[C@H](C)C[C@H](OC)[C@H]2O[C@@](O)(C(=O)C(=O)N3CCCC[C@H]3C(=O)O[C@H](/C(C)=C/C3CC[C@@H](OCC(=O)Nc4ccc(F)cc4)[C@H](OC)C3)[C@H](C)[C@@H](O)CC1=O)[C@H](C)C[C@@H]2OC (some centres undefined)	0.03 nM		46 nM
CC[C@@H]1/C=C(\C)C[C@H](C)C[C@H](OC)[C@H]2O[C@@](O)(C(=O)C(=O)N3CCCC[C@H]3C(=O)O[C@H](/C(C)=C/C3CC[C@@H](OCC(=O)NCCc4ccccc4)[C@H](OC)C3)[C@H](C)[C@@H](O)CC1=O)[C@H](C)C[C@@H]2OC (some centres undefined)	0.34 nM	> 3 mg/kg/day	13 nM
CC[C@@H]1/C=C(\C)C[C@H](C)C[C@H](OC)[C@H]2O[C@@](O)(C(=O)C(=O)N3CCCC[C@H]3C(=O)O[C@H](/C(C)=C/C3CC[C@@H](OCC(=O)NC4CCCCC4)[C@H](OC)C3)[C@H](C)[C@@H](O)CC1=O)[C@H](C)C[C@@H]2OC (some centres undefined)	0.47 nM		2 nM
CC[C@@H]1/C=C(\C)C[C@H](C)C[C@H](OC)[C@H]2O[C@@](O)(C(=O)C(=O)N3CCCC[C@H]3C(=O)O[C@H](/C(C)=C/C3CC[C@@H](OCC(N)=O)[C@H](OC)C3)[C@H](C)[C@@H](O)CC1=O)[C@H](C)C[C@@H]2OC (some centres undefined)	0.13 nM	0.3 mg/kg/day	0.6 nM
